Experimental data: ChEMBL document CHEMBL1156009, “Eleven amino acid glucagon-like peptide-1 receptor agonists with antidiabetic activity” (J Med Chem, 2009)
Active and inactive are the calls of the source. The calls are words filed in the database; no cut-off is given here. Square brackets hold non-standard residues; d marks the D form. Peptide text beside a SMILES is read from it. Bip(2'-Et-4'-OMe) = CCc1cc(OC)ccc1-c1ccc(C[C@H](N)C(=O)O)cc1; Bip(2'-Me) = Cc1ccccc1-c1ccc(C[C@H](N)C(=O)O)cc1; αMeF = C[C@](N)(Cc1ccccc1)C(=O)O; Aib = CC(C)(N)C(=O)O

target: T1, Glucagon-like peptide 1 receptor (Homo sapiens, UniProt P43220); experiment: Agonist activity at human GLP1R expressed in CHO cells assessed as stimulation of intracellular [3H]cAMP accumulation after 30 mins by scintillation proximity assay; type: functional, cell-based
T1 sequence (P43220 whole entry): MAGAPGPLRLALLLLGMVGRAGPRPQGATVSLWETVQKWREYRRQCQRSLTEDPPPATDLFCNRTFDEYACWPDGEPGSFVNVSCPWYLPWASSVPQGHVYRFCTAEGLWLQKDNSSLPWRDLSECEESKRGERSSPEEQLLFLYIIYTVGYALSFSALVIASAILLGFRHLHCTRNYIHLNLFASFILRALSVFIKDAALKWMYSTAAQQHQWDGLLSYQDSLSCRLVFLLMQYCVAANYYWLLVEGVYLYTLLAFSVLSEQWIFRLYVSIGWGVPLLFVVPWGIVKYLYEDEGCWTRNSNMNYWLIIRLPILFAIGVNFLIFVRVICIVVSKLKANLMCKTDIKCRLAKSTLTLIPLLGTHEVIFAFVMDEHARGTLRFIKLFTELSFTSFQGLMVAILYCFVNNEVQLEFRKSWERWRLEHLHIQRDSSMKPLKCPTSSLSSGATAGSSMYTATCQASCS
Procedure, shortened: (§1)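 CHO cells stably expressing human or mouse GLP-1R, grown in F-12 with 10% FBS plus Geneticin (0.4 mg/mL human, 1 mg/mL mouse), plated 2×10^4/well overnight. Half-log dilutions made in DMSO, then in DPBS with 0.1 mM IBMX and 0.05% BSA (final 1% DMSO). Cells exposed 30 min. cAMP read by SPA and converted to pmol via standard curve. Duplicates, at least three separate runs.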

Point of comparison: `Cc1cccc(-c2ccc(C[C@H](NC(=O)[C@H](Cc3ccc(-c4ccccc4)cc3)NC(=O)[C@H](CC(=O)O)NC(=O)[C@H](CO)NC(=O)[C@@H](NC(=O)[C@H](Cc3ccccc3)NC(=O)[C@@H](NC(=O)CNC(=O)[C@H](CCC(=O)O)NC(=O)[C@H](C)NC(=O)[C@@H](N)Cc3cnc[nH]3)[C@@H](C)O)[C@@H](C)O)C(N)=O)cc2)c1`, EC50 215 nM. Against it:
- CCCc1ccccc1-c1ccc(C[C@H](NC(=O)[C@H](CC(=O)O)NC(=O)[C@H](CO)NC(=O)[C@@H](NC(=O)[C@H](Cc2ccccc2)NC(=O)[C@@H](NC(=O)CNC(=O)[C@H](CCC(=O)O)NC(=O)[C@H](C)NC(=O)[C@@H](N)Cc2cnc[nH]2)[C@@H](C)O)[C@@H](C)O)C(=O)N[C@@H](Cc2ccc(-c3ccccc3C)cc2)C(N)=O)cc1 — 2.3-fold lower, 93 nM
- Cc1ccc(-c2ccc(C[C@H](NC(=O)[C@H](Cc3ccc(-c4ccccc4C)cc3)NC(=O)[C@H](CC(=O)O)NC(=O)[C@H](CO)NC(=O)[C@@H](NC(=O)[C@H](Cc3ccccc3)NC(=O)[C@@H](NC(=O)CNC(=O)[C@H](CCC(=O)O)NC(=O)[C@H](C)NC(=O)[C@@H](N)Cc3cnc[nH]3)[C@@H](C)O)[C@@H](C)O)C(N)=O)cc2)cc1 — 2.3-fold lower, 95 nM
- CCc1cc(OC)ccc1-c1ccc(C[C@H](NC(=O)[C@H](CC(=O)O)NC(=O)[C@H](CO)NC(=O)[C@@H](NC(=O)[C@](C)(Cc2ccccc2)NC(=O)[C@@H](NC(=O)CNC(=O)[C@H](CCC(=O)O)NC(=O)[C@H](C)NC(=O)[C@@H](N)Cc2cnc[nH]2)[C@@H](C)O)[C@@H](C)O)C(=O)N[C@@H](Cc2ccc(-c3ccccc3C)cc2)C(N)=O)cc1 (H-HAEGT[αMeF]TSD[Bip(2'-Et-4'-OMe)][Bip(2'-Me)]-NH2) — 90-fold lower, 2.4 nM
- C[C@H](NC(=O)[C@@H](N)Cc1cnc[nH]1)C(=O)N[C@@H](CCC(=O)O)C(=O)NCC(=O)N[C@H](C(=O)N[C@@H](Cc1ccccc1)C(=O)N[C@H](C(=O)N[C@@H](CO)C(=O)N[C@@H](CC(=O)O)C(=O)N[C@@H](Cc1ccc(-c2ccccc2)cc1)C(=O)N[C@@H](Cc1ccc(-c2ccc(F)cc2)cc1)C(N)=O)[C@@H](C)O)[C@@H](C)O — 2-fold higher, 430 nM
- C[C@H](NC(=O)[C@@H](N)Cc1cnc[nH]1)C(=O)N[C@@H](CCC(=O)O)C(=O)NCC(=O)N[C@H](C(=O)N[C@@H](Cc1ccccc1)C(=O)N[C@H](C(=O)N[C@@H](CO)C(=O)N[C@@H](CC(=O)O)C(=O)N[C@@H](Cc1ccc(-c2ccccc2)cc1)C(=O)N[C@@H](Cc1ccc(-c2ccccc2)cc1)C(N)=O)[C@@H](C)O)[C@@H](C)O — 2.5-fold higher, 545 nM
- COc1ccc(-c2ccc(C[C@H](NC(=O)[C@H](CC(=O)O)NC(=O)[C@H](CO)NC(=O)[C@@H](NC(=O)[C@H](Cc3ccccc3)NC(=O)[C@@H](NC(=O)CNC(=O)[C@H](CCC(=O)O)NC(=O)[C@H](C)NC(=O)[C@@H](N)Cc3cnc[nH]3)[C@@H](C)O)[C@@H](C)O)C(=O)N[C@@H](Cc3ccc(-c4ccccc4C)cc3)C(N)=O)cc2)c(C)c1 — 6.1-fold lower, 35 nM
- CCc1ccccc1-c1ccc(C[C@H](NC(=O)[C@H](CC(=O)O)NC(=O)[C@H](CO)NC(=O)[C@@H](NC(=O)[C@H](Cc2ccccc2)NC(=O)[C@@H](NC(=O)CNC(=O)[C@H](CCC(=O)O)NC(=O)[C@H](C)NC(=O)[C@@H](N)Cc2cnc[nH]2)[C@@H](C)O)[C@@H](C)O)C(=O)N[C@@H](Cc2ccc(-c3ccccc3)cc2)C(N)=O)cc1 — 8-fold lower, 27 nM
- COc1ccc(-c2ccc(C[C@H](NC(=O)[C@H](Cc3ccc(-c4ccccc4)cc3)NC(=O)[C@H](CC(=O)O)NC(=O)[C@H](CO)NC(=O)[C@@H](NC(=O)[C@H](Cc3ccccc3)NC(=O)[C@@H](NC(=O)CNC(=O)[C@H](CCC(=O)O)NC(=O)[C@H](C)NC(=O)[C@@H](N)Cc3cnc[nH]3)[C@@H](C)O)[C@@H](C)O)C(N)=O)cc2)cc1 — 1.8-fold higher, 390 nM
- Cc1ccccc1-c1ccc(C[C@H](NC(=O)[C@H](Cc2ccc(-c3ccccc3)cc2)NC(=O)[C@H](CC(=O)O)NC(=O)[C@H](CO)NC(=O)[C@@H](NC(=O)[C@H](Cc2ccccc2)NC(=O)[C@@H](NC(=O)CNC(=O)[C@H](CCC(=O)O)NC(=O)[C@H](C)NC(=O)[C@@H](N)Cc2cnc[nH]2)[C@@H](C)O)[C@@H](C)O)C(N)=O)cc1 — 2.2-fold higher, 480 nM
- C[C@H](NC(=O)[C@@H](N)Cc1cnc[nH]1)C(=O)N[C@@H](CCC(=O)O)C(=O)NCC(=O)N[C@H](C(=O)N[C@@H](Cc1ccccc1)C(=O)N[C@H](C(=O)N[C@@H](CO)C(=O)N[C@@H](CC(=O)O)C(=O)N[C@@H](Cc1ccc(-c2ccccc2)cc1)C(N)=O)[C@@H](C)O)[C@@H](C)O — higher, > 10000 nM
- CCc1cc(OC)ccc1-c1ccc(C[C@H](NC(=O)[C@H](CC(=O)O)NC(=O)[C@H](CO)NC(=O)[C@@H](NC(=O)[C@](C)(Cc2ccccc2)NC(=O)[C@@H](NC(=O)CNC(=O)[C@H](CCC(=O)O)NC(=O)C(C)(C)NC(=O)[C@@H](N)Cc2cnc[nH]2)[C@@H](C)O)[C@@H](C)O)C(=O)N[C@@H](Cc2ccc(-c3ccccc3C)cc2)C(N)=O)cc1 (H-H[Aib]EGT[αMeF]TSD[Bip(2'-Et-4'-OMe)][Bip(2'-Me)]-NH2) — 770-fold lower, 0.28 nM
- Cc1cccc(-c2ccc(C[C@H](NC(=O)[C@H](Cc3ccc(-c4ccccc4C)cc3)NC(=O)[C@H](CC(=O)O)NC(=O)[C@H](CO)NC(=O)[C@@H](NC(=O)[C@H](Cc3ccccc3)NC(=O)[C@@H](NC(=O)CNC(=O)[C@H](CCC(=O)O)NC(=O)[C@H](C)NC(=O)[C@@H](N)Cc3cnc[nH]3)[C@@H](C)O)[C@@H](C)O)C(N)=O)cc2)c1 — 2.5-fold lower, 87 nM
- COc1cccc(-c2ccc(C[C@H](NC(=O)[C@H](CC(=O)O)NC(=O)[C@H](CO)NC(=O)[C@@H](NC(=O)[C@H](Cc3ccccc3)NC(=O)[C@@H](NC(=O)CNC(=O)[C@H](CCC(=O)O)NC(=O)[C@H](C)NC(=O)[C@@H](N)Cc3cnc[nH]3)[C@@H](C)O)[C@@H](C)O)C(=O)N[C@@H](Cc3ccc(-c4ccccc4C)cc3)C(N)=O)cc2)c1 — 4.5-fold higher, 965 nM
- C[C@H](NC(=O)[C@@H](N)Cc1cnc[nH]1)C(=O)N[C@@H](CCC(=O)O)C(=O)NCC(=O)N[C@H](C(=O)N[C@@H](Cc1ccccc1)C(=O)N[C@H](C(=O)N[C@@H](CO)C(=O)N[C@@H](CC(=O)O)C(=O)N[C@@H](Cc1ccc(-c2ccccc2)cc1)C(=O)N[C@@H](Cc1ccc(-c2ccccc2)cc1)C(=O)N[C@@H](Cc1ccc(-c2ccccc2)cc1)C(N)=O)[C@@H](C)O)[C@@H](C)O — 3.7-fold higher, 787 nM
- CCc1cc(OC)ccc1-c1ccc(C[C@H](NC(=O)[C@H](CC(=O)O)NC(=O)[C@H](CO)NC(=O)[C@@H](NC(=O)[C@H](Cc2ccccc2)NC(=O)[C@@H](NC(=O)CNC(=O)[C@H](CCC(=O)O)NC(=O)[C@H](C)NC(=O)[C@@H](N)Cc2cnc[nH]2)[C@@H](C)O)[C@@H](C)O)C(=O)N[C@@H](Cc2ccc(-c3ccccc3C)cc2)C(N)=O)cc1 — 31-fold lower, 7 nM
- C[C@H](NC(=O)[C@@H](N)Cc1cnc[nH]1)C(=O)N[C@@H](CCC(=O)O)C(=O)NCC(=O)N[C@H](C(=O)N[C@@H](Cc1ccccc1)C(=O)N[C@H](C(=O)N[C@@H](CO)C(=O)N[C@@H](CC(=O)O)C(=O)N[C@@H](Cc1ccc(-c2ccccc2)cc1)C(=O)N[C@@H](Cc1ccc(-c2ccccc2)cc1)C(=O)O)[C@@H](C)O)[C@@H](C)O — higher, > 10000 nM
- CCc1ccccc1-c1ccc(C[C@H](NC(=O)[C@H](CC(=O)O)NC(=O)[C@H](CO)NC(=O)[C@@H](NC(=O)[C@H](Cc2ccccc2)NC(=O)[C@@H](NC(=O)CNC(=O)[C@H](CCC(=O)O)NC(=O)[C@H](C)NC(=O)[C@@H](N)Cc2cnc[nH]2)[C@@H](C)O)[C@@H](C)O)C(=O)N[C@@H](Cc2ccc(-c3ccccc3C)cc2)C(N)=O)cc1 — 9.8-fold lower, 22 nM
- Cc1ccccc1-c1ccc(C[C@H](NC(=O)[C@H](Cc2ccc(-c3ccccc3C)cc2)NC(=O)[C@H](CC(=O)O)NC(=O)[C@H](CO)NC(=O)[C@@H](NC(=O)[C@H](Cc2ccccc2)NC(=O)[C@@H](NC(=O)CNC(=O)[C@H](CCC(=O)O)NC(=O)[C@H](C)NC(=O)[C@@H](N)Cc2cnc[nH]2)[C@@H](C)O)[C@@H](C)O)C(N)=O)cc1 — within 1.5-fold, 148 nM
- Cc1ccc(-c2ccc(C[C@H](NC(=O)[C@H](Cc3ccc(-c4ccccc4)cc3)NC(=O)[C@H](CC(=O)O)NC(=O)[C@H](CO)NC(=O)[C@@H](NC(=O)[C@H](Cc3ccccc3)NC(=O)[C@@H](NC(=O)CNC(=O)[C@H](CCC(=O)O)NC(=O)[C@H](C)NC(=O)[C@@H](N)Cc3cnc[nH]3)[C@@H](C)O)[C@@H](C)O)C(N)=O)cc2)cc1 — within 1.5-fold, 270 nM

target: T1, Glucagon-like peptide 1 receptor; experiment: Agonist activity at human GLP1R expressed in CHO cells assessed as stimulation of intracellular [3H]cAMP accumulation at 1 to 100 nM after 30 mins by scintillation proximity assay in presence of GLP1R antagonist truncated exendin-4(9-39); type: functional, cell-based; procedure, shortened: as §1

In the case of `C[C@H](NC(=O)[C@@H](N)Cc1cnc[nH]1)C(=O)N[C@@H](CCC(=O)O)C(=O)NCC(=O)N[C@H](C(=O)N[C@@H](Cc1ccccc1)C(=O)N[C@H](C(=O)N[C@@H](CO)C(=O)N[C@@H](CC(=O)O)C(=O)N[C@@H](Cc1ccc(-c2ccccc2)cc1)C(=O)N[C@@H](Cc1ccc(-c2ccccc2)cc1)C(N)=O)[C@@H](C)O)[C@@H](C)O`, the Activity is reported as “inactive”.

target: T1, Glucagon-like peptide 1 receptor; experiment: Displacement of [125I]GLP1 from human GLP1R expressed in CHO cells; type: cell-based

For `C[C@H](NC(=O)[C@@H](N)Cc1cnc[nH]1)C(=O)N[C@@H](CCC(=O)O)C(=O)NCC(=O)N[C@H](C(=O)N[C@@H](Cc1ccccc1)C(=O)N[C@H](C(=O)N[C@@H](CO)C(=O)N[C@@H](CC(=O)O)C(=O)N[C@@H](Cc1ccc(-c2ccccc2)cc1)C(=O)N[C@@H](Cc1ccc(-c2ccccc2)cc1)C(N)=O)[C@@H](C)O)[C@@H](C)O`, the Activity was “Active”.
